Measured values as given in ChEMBL document CHEMBL1250461, “Synthesis, binding and bioactivity of gamma-methylene gamma-lactam ecdysone receptor ligands: advantages of QSAR models for flexible receptors” (Bioorg Med Chem, 2010).
≈ marks a conversion by molar mass, not a printed value.

What was measured:
Ecdysone receptor = molecular target: T1, Ecdysone receptor (Lucilia cuprina, UniProt O18531); assay: Binding affinity to Lucilia cuprina recombinant ecdysone receptor ligand binding domain after 3 hrs by fluorescence polarization assay
T1 sequence (O18531 whole entry): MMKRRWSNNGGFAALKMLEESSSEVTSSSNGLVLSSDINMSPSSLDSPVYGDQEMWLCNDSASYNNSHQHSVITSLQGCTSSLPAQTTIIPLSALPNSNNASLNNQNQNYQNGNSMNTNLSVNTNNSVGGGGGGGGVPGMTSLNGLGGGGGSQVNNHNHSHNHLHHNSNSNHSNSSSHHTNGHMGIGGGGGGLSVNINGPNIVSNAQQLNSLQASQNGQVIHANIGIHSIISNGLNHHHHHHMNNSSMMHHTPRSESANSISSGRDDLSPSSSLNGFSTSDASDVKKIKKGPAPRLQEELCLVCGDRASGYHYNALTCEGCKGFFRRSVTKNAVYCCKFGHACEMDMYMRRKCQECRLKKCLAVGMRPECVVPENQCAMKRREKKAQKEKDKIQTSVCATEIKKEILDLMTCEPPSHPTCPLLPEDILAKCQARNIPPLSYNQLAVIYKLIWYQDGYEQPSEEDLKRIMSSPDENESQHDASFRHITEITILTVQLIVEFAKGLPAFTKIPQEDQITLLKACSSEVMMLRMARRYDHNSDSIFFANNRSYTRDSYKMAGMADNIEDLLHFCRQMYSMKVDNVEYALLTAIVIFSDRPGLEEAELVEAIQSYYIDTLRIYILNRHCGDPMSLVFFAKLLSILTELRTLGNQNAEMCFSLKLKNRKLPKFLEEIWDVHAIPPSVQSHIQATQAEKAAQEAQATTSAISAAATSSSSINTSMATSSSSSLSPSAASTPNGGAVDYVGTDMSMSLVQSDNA
Procedure, shortened: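 L. cuprina EcR_DEF/USP_DEF LBD heterodimer, baculovirus co-expressed and IMAC-purified, used at 1.14 mg/mL. Fluorescence polarisation competition against 36 nM fluorescein–inokosterone A conjugate, with 0.5 mg/mL BSA and 3% v/v DMSO in 50 mM sodium phosphate/100 mM NaCl, pH 7.4. Test range 3 nM–3 mM final. Overnight at 4 °C, then 3 h re-equilibration at room temperature, mP read. Triplicate on one plate; IC50 from mean.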

[1] = Toxicity in Bovicola ovis assessed as mortality after 9 days; conditions: 216 h
[2] = Binding affinity to Bovicola ovis recombinant ecdysone receptor ligand binding domain after 3 hrs by fluorescence polarization assay
Procedure, shortened: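 B. ovis EcR_DEF/USP_DEF LBD heterodimer, co-expressed from baculovirus and purified by IMAC (2.51 mg/mL final). Competes with 36 nM fluorescein–inokosterone A conjugate in 50 mM sodium phosphate, 100 mM NaCl, pH 7.4 with 0.5 mg/mL BSA and 3% v/v DMSO. Compound range 3 nM–3 mM final. Incubated overnight at 4 °C, then 3 h at room temperature before polarisation (mP) read. Triplicate; IC50 from mean.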

IC50 (Ecdysone receptor) | IC50 [2] | Structure (SMILES) | LC50 [1]
5.5 µM | 2.7 µM | C=C1C(CC(C)C)=C(C#N)C(=O)N1c1cc(Cl)c(Cl)cc1Cl | 
175 µM | 30 µM | C=C1C(CC(C)C)=C(C#N)C(=O)N1c1c(C)cc(C)cc1C | 
55 µM | 43 µM | C=C1C(c2ccccc2)=C(C#N)C(=O)N1c1c(C)cccc1C(C)C | 
17.5 µM | 12.5 µM | C=C1C(C)=C(C(=O)c2ccccc2)C(=O)N1c1cccc(C(F)(F)F)c1 | 
250 µM | 12.5 µM | C=C1C(C)=C(C(=O)Nc2cccc(Cl)c2)C(=O)N1c1cccc(Cl)c1 | 
42 µM | 6.5 µM | C=C1C(C(C)C)=C(C#N)C(=O)N1c1ccc(Cl)cc1C(C)(C)C | 
47 µM | 27.5 µM | C=C1C(C(C)C)=C(C#N)C(=O)N1c1c(C)cccc1C(C)C | 
480 µM | 62.5 µM | C=C1C(C(C)C)=C(C#N)C(=O)N1c1c(C)cc(Cl)cc1Cl | 
12.5 µM | 6 µM | C=C1C(CCCC)=C(C#N)C(=O)N1c1cc(Cl)ccc1C | 
5.5 µM | 4 µM | C=C1C(CCCC)=C(C#N)C(=O)N1c1cc(Cl)ccc1C(C)(C)C | 
56 µM | 6 µM | C=C1C(CCCC)=C(C#N)C(=O)N1c1c(C)cccc1Cl | 
33 µM | 46 µM | C=C1C(CCCC)=C(C#N)C(=O)N1c1c(C)cccc1CC | 
5.5 µM | 24 µM | CC(C)(O)CC[C@@H](O)[C@](C)(O)[C@H]1CC[C@@]2(O)C3=CC(=O)[C@@H]4C[C@@H](O)[C@@H](O)C[C@]4(C)[C@H]3CC[C@]12C [20-HYDROXYECDYSONE] | 

Structure (SMILES) | IC50 (Ecdysone receptor) | IC50 [2] | LC50 [1]
C=C1C(CC)=C(C#N)C(=O)N1c1cc(Cl)ccc1C(C)(C)C | 11 µM | 15 µM | 190 µg/mL (≈ 604 µM)
C=C1C(CCC)=C(C#N)C(=O)N1c1cc(Cl)ccc1Cl |  | 8.5 µM | 66 µg/mL (≈ 215 µM)
C=C1C(C)=C(C#N)C(=O)N1N1CCCCC1 |  | 125 µM | 244 µg/mL (≈ 1120 µM)
C=C1C(C)=C(C#N)C(=O)N1c1ccc(Cl)c(Cl)c1 |  | 15 µM | 167 µg/mL (≈ 598 µM)
C=C1C(CC(C)C)=C(C#N)C(=O)N1c1cc(Cl)cc(Cl)c1 |  | 5.5 µM | 119 µg/mL (≈ 370 µM)
C=C1C(CC(C)C)=C(C#N)C(=O)N1c1cc(C(F)(F)F)cc(C(F)(F)F)c1 |  | 6.3 µM | 26 µg/mL (≈ 67 µM)
C=C1C(c2ccccc2)=C(C#N)C(=O)N1C1CCCCC1 | 12.5 µM | 7.5 µM | 130 µg/mL (≈ 467 µM)
C=C1C(CCCC)=C(C#N)C(=O)N1c1cccc(Cl)c1C | 8.3 µM | 4.3 µM | 175 µg/mL (≈ 582 µM)
CC(C)CC[C@@H](O)[C@](C)(O)[C@H]1CC[C@@]2(O)C3=CC(=O)[C@@H]4C[C@@H](O)[C@@H](O)C[C@]4(C)[C@H]3CC[C@]12C [PONASTERONE A] | 0.9 µM | 1.1 µM | 
